Measured values: ChEMBL document CHEMBL1777685, “Biological evaluation of novel benzisoxazole derivatives as PPARδ agonists” (Bioorg Med Chem, 2011)
Calls of active or inactive are those of the source. The rule behind the calls is not given here.

How the values were obtained:
[1] = biological target: T1, Peroxisome proliferator-activated receptor delta (Homo sapiens, UniProt Q03181); experiment: Agonist activity at human PPARdelta-LBD expressed in CV1 cells co-transfected with Gal4 after 40 hrs by luciferase based transactivation assay; format: functional, cell-based, CV-1
T1 sequence (Q03181 whole entry): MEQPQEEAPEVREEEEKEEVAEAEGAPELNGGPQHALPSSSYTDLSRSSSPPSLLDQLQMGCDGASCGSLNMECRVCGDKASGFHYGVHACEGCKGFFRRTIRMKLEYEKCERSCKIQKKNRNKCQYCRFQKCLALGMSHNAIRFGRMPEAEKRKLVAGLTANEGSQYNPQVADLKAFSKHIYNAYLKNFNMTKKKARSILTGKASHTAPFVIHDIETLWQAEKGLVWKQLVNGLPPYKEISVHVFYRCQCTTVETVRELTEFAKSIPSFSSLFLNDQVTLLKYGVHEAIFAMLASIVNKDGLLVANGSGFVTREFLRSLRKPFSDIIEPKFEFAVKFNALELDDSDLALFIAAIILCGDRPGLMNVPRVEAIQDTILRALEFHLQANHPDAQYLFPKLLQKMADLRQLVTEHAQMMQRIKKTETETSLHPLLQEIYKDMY

[2] = biological target: T2, Peroxisome proliferator-activated receptor alpha (Homo sapiens, UniProt Q07869); experiment: Agonist activity at human PPARalpha-LBD expressed in CV1 cells co-transfected with Gal4 after 40 hrs by luciferase based transactivation assay; format: functional, cell-based, CV-1
T2 sequence (Q07869 whole entry): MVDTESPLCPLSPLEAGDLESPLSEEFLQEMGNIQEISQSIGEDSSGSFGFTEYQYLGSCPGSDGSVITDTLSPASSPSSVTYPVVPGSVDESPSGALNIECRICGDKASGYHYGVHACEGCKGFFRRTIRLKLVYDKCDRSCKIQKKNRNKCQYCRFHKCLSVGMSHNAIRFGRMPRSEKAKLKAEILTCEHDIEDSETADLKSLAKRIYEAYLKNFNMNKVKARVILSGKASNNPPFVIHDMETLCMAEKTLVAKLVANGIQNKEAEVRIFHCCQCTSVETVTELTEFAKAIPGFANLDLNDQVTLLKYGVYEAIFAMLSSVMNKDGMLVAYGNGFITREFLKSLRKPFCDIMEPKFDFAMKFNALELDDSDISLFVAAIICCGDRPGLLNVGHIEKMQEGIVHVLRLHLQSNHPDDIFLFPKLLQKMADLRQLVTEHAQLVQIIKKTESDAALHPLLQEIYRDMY

[3] = biological target: T3, Peroxisome proliferator-activated receptor gamma (Homo sapiens, UniProt P37231); format: functional, cell-based, CV-1
T3 sequence (P37231 whole entry): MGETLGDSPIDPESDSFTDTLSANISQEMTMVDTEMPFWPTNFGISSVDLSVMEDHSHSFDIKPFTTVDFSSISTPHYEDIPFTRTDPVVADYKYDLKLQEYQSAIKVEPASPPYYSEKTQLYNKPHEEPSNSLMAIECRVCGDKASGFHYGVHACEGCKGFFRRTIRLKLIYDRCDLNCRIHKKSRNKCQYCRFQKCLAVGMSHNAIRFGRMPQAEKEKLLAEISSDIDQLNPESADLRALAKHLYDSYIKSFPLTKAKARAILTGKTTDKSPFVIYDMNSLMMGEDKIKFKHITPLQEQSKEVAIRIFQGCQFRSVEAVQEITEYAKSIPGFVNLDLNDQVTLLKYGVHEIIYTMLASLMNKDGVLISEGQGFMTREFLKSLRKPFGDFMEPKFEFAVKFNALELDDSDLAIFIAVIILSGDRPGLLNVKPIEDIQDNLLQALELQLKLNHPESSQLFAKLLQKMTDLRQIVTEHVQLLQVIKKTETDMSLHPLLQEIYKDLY

Rattus norvegicus [4] = species: Rattus norvegicus; experiment: Induction of oligodendrocyte precursor cell differentiation isolated from Wistar rat fetal brain cortex at 0.01 uM after 3 days by anti O1-antibody immunostaining method; format: functional
Procedure, shortened: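 Primary mixed cultures from fetal Wistar rat cortex, with OPCs enriched on a Percoll gradient. Cells seeded at 1 × 10⁴/cover glass and cultured 4 days at 37 °C, 5% CO₂, then exposed to compound in DMSO (0.01% final) for 3 days; vehicle control 0.01% DMSO. Anti-O1 immunostaining, random images; stained area measured and given relative to control mean (100%).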

Rattus norvegicus [5] = species: Rattus norvegicus; experiment: Induction of oligodendrocyte precursor cell differentiation isolated from Wistar rat fetal brain cortex at 0.03 uM after 3 days by anti O1-antibody immunostaining method; format: functional
Rattus norvegicus [6] = species: Rattus norvegicus; experiment: Induction of oligodendrocyte precursor cell differentiation isolated from Wistar rat fetal brain cortex at 0.1 uM after 3 days by anti O1-antibody immunostaining method; format: functional

EC50 [1] | EC50 [2] | EC50 [3] | Compound | Activity (Rattus norvegicus [4]) | Activity (Rattus norvegicus [5]) | Activity (Rattus norvegicus [6])
2 µM | 2.3 µM | 5.9 µM | CCCCCCc1oc(-c2ccccc2Cl)nc1CCc1noc2cc(OC(C)(C)C(=O)O)ccc12 | – | – | –
1.3 µM | 34.1 µM | 31.1 µM | CC(C)c1oc(-c2ccccc2Cl)nc1CCc1noc2cc(OC(C)(C)C(=O)O)ccc12 | – | – | –
5.4 µM | 13.9 µM | 26.4 µM | CCCc1oc(-c2ccccc2Cl)nc1CCc1noc2cc(OC(C)(C)C(=O)O)ccc12 | – | – | –
0.1 µM | 8.6 µM | 26.3 µM | CC(C)c1oc(-c2ccc(Cl)cc2Cl)nc1CCc1noc2cc(OC(C)(C)C(=O)O)ccc12 | – | – | –
0.011 µM | 0.2 µM | 0.91 µM | Cc1cc2c(CCc3sc(-c4ccc(C(F)(F)F)cc4)nc3C(C)C)noc2cc1OC(C)(C)C(=O)O | Active | Active | Active
0.021 µM | 0.83 µM | 5.1 µM | CC(C)c1nc(-c2ccc(C(F)(F)F)cc2)sc1CCc1noc2cc(OC(C)(C)C(=O)O)ccc12 | – | – | –
– | – | – | Cc1cc(SCc2sc(-c3ccc(C(F)(F)F)cc3)nc2C)ccc1OCC(=O)O | Active | Active | Active
1.2 µM | 2.9 µM | 1 µM | CC(C)c1oc(-c2ccc(C(C)(C)C)cc2)nc1CCc1noc2cc(OC(C)(C)C(=O)O)ccc12 | – | – | –
6.7 µM | 14.7 µM | 25.1 µM | CCc1oc(-c2ccccc2)nc1CCc1noc2cc(OC(C)(C)C(=O)O)ccc12 | – | – | –
> 10 µM | > 10 µM | > 10 µM | CC(C)(Oc1ccc2c(CCc3nc(-c4ccccc4Cl)oc3C(C)(C)C)noc2c1)C(=O)O | – | – | –
0.7 µM | 3.3 µM | 2.6 µM | CCCCc1ccc(-c2nc(CCc3noc4cc(OC(C)(C)C(=O)O)ccc34)c(C(C)C)o2)cc1 | – | – | –
14.9 µM | 12.9 µM | 20.8 µM | Cc1oc(-c2ccccc2)nc1CCc1noc2cc(OC(C)(C)C(=O)O)ccc12 | – | – | –
> 10 µM | > 10 µM | > 10 µM | CC(C)c1oc(-c2c(Cl)cccc2Cl)nc1CCc1noc2cc(OC(C)(C)C(=O)O)ccc12 | – | – | –
0.9 µM | 10.4 µM | 14.6 µM | CC(C)c1oc(-c2ccccc2O)nc1CCc1noc2cc(OC(C)(C)C(=O)O)ccc12 | – | – | –
> 10 µM | – | – | COc1ccc(CC2SC(=O)NC2=O)cc1C(=O)NCc1ccc(C(F)(F)F)cc1 (centres undefined) | – | – | inactive
> 10 µM | > 10 µM | > 10 µM | CC(C)c1oc(-c2ccccc2C(F)(F)F)nc1CCc1noc2cc(OC(C)(C)C(=O)O)ccc12 | – | – | –
9.8 µM | 13.2 µM | 19.1 µM | CCCc1oc(-c2ccccc2)nc1CCc1noc2cc(OC(C)(C)C(=O)O)ccc12 | – | – | –
– | – | – | Cc1cc2c(CCc3nc(-c4ccc(Cl)cc4Cl)oc3C(C)C)noc2cc1OCC(=O)O | – | – | Active
